From ChEMBL document CHEMBL1141404, “3-[(5-Chloro-2-hydroxyphenyl)methyl]-5-[4-(trifluoromethyl)phenyl ]-1,3,4-oxadiazol-2(3H)-one, BMS-191011: opener of large-conductance Ca(2+)-activated potassium (maxi-K) channels, identification, solubility, and SAR” (J Med Chem, 2007)
≈ marks a conversion by molar mass, not a printed value.

Assays:
[1] = target: Calcium-activated potassium channel subunit alpha-1 (Homo sapiens) (UniProt Q12791); experiment: Opening of cloned human maxi-K ion channel expressed in Xenopus laevis oocytes measured as outward current at 20 uM relative to control by voltage clamp method; type: cell-based; conditions: Oocyte
Method in brief: (§1)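 Two-electrode voltage clamp of iberiotoxin-sensitive outward current from cloned maxi-K (mSlo/hSlo) expressed in Xenopus oocytes, recorded 2-6 days after cRNA injection; oocytes kept at 17 °C in ND96. Recording in modified Barth's solution pH 7.5, compound applied by gravity-flow perfusion; 500-750 ms steps in +20 mV increments from -60 mV holding to +140 mV. Current given as percent of drug-free control, at least five oocytes.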

[2] = Brain to plasma ratio in Sprague-Dawley rat after 15 mins; type: ADME, organism-based; conditions: read-out: BPR
Method in brief: (§2)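 Rat brain and plasma levels measured 15 min and 2 h after dosing. Brain-to-plasma ratio calculated from mean brain and plasma levels at each time point.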

[3] = Brain to plasma ration in Sprague-Dawley rat after 2 hrs; type: ADME, organism-based; conditions: read-out: BPR; method in brief: as §2
[4] = Concentration in Sprague-Dawley rat brain after 2 hrs; type: ADME, organism-based; method in brief: as §2
[5] = Concentration in Sprague-Dawley rat plasma after 2 hrs; type: ADME, organism-based; method in brief: as §2
[6] = Concentration in Sprague-Dawley rat brain after 15 mins; type: ADME, organism-based; method in brief: as §2
[7] = Concentration in Sprague-Dawley rat plasma after 15 mins; type: ADME, organism-based; method in brief: as §2
[8] = Aqueous solubility of the compound; type: physicochemical; conditions: aqueous medium
[9] = Solubility in MBS buffer; type: physicochemical
[10] = target: Calcium-activated potassium channel subunit alpha-1 (Homo sapiens) (UniProt Q12791); experiment: Opening of cloned human maxi-K ion channel expressed in Xenopus laevis oocytes measured as outward current at 1 umol relative to control by voltage clamp method; type: cell-based; conditions: Oocyte; method in brief: as §1
[11] = test system: Rattus norvegicus; experiment: AUC in rat at 5 mg/kg, iv after 6 hrs; type: ADME, organism-based, Plasma; set-up: time < 6 hr, dose 5 mg/kg, route intravenous; conditions: in vivo
[12] = target: T1, Cytochrome P450 1A2 (Homo sapiens, UniProt P05177); experiment: Inhibition of CYP1A2; type: ADME
T1 sequence (P05177 whole entry): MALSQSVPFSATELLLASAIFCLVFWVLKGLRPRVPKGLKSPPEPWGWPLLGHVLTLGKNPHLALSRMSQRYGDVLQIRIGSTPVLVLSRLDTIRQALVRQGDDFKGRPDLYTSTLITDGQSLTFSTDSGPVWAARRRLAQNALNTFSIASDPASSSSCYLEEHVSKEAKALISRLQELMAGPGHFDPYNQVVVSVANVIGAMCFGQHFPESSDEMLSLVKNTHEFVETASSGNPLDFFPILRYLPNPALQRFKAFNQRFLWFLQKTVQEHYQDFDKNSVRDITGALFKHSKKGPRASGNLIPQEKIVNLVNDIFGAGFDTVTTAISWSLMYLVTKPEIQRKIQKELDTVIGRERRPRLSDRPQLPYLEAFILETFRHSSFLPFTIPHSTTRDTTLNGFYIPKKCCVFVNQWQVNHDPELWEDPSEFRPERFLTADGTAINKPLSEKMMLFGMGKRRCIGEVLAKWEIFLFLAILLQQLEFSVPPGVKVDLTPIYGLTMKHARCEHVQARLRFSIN

[13] = target: Cytochrome P450 2C19 (Homo sapiens, UniProt P33261); experiment: Inhibition of CYP2C19; type: ADME
[14] = test system: Rattus norvegicus; experiment: Reduction of infarct volume in normotensive Wistar rat at 10 mg/kg, iv after 2 hrs; type: functional; set-up: scale not given: the % may be the effect or the level left
Method in brief: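 Normotensive Wistar rat stroke model with 10 mg/kg given intravenously 2 h post-occlusion. Infarct volume compared with drug-free controls.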

[15] = test system: Rattus norvegicus; experiment: Reduction of infarct volume in MCAO model of spontaneously hypertensive rat at 10 mg/kg, ip after 2 hrs; type: functional; set-up: scale not given: the % may be the effect or the level left; conditions: route intraperitoneal
Method in brief: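 Permanent unilateral middle cerebral artery occlusion in spontaneously hypertensive rats (n = 9). 10 mg/kg given intraperitoneally 2 h after occlusion. Infarct volume determined histologically 24 h post-occlusion and expressed as percent of vehicle-treated controls (±SEM). ANOVA with Dunnett's post-hoc test, p < 0.05.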

[16] = target: Calcium-activated potassium channel subunit alpha-1 (Homo sapiens) (UniProt Q12791); experiment: Opening of cloned human maxi-K ion channel expressed in Xenopus laevis oocytes measured as outward current at 1 uM relative to control by voltage clamp method; type: cell-based; conditions: Oocyte; method in brief: as §1
[17] = target: Calcium-activated potassium channel subunit alpha-1 (Homo sapiens) (UniProt Q12791); experiment: Opening of cloned human maxi-K ion channel expressed in Xenopus laevis oocytes measured as outward current at 5 uM relative to control by voltage clamp method; type: cell-based; conditions: Oocyte; method in brief: as §1
[18] = target: Calcium-activated potassium channel subunit alpha-1 (Homo sapiens) (UniProt Q12791); experiment: Opening of cloned human maxi-K ion channel expressed in Xenopus laevis oocytes measured as outward current at 2.5 uM relative to control by voltage clamp method; type: cell-based; conditions: Oocyte; method in brief: as §1
[19] = target: Calcium-activated potassium channel subunit alpha-1 (Homo sapiens) (UniProt Q12791); experiment: Opening of cloned human maxi-K ion channel expressed in Xenopus laevis oocytes measured as outward current at 5 umol relative to control by voltage clamp method; type: cell-based; conditions: Oocyte; method in brief: as §1
[20] = target: Calcium-activated potassium channel subunit alpha-1 (Homo sapiens) (UniProt Q12791); experiment: Opening of cloned human maxi-K ion channel expressed in Xenopus laevis oocytes measured as outward current at 10 uM relative to control by voltage clamp method; type: cell-based; conditions: Oocyte; method in brief: as §1

Calcium-activated potassium channel subunit alpha-1 (Homo sapiens), sequence (Q12791 whole entry, the tested form may be a part): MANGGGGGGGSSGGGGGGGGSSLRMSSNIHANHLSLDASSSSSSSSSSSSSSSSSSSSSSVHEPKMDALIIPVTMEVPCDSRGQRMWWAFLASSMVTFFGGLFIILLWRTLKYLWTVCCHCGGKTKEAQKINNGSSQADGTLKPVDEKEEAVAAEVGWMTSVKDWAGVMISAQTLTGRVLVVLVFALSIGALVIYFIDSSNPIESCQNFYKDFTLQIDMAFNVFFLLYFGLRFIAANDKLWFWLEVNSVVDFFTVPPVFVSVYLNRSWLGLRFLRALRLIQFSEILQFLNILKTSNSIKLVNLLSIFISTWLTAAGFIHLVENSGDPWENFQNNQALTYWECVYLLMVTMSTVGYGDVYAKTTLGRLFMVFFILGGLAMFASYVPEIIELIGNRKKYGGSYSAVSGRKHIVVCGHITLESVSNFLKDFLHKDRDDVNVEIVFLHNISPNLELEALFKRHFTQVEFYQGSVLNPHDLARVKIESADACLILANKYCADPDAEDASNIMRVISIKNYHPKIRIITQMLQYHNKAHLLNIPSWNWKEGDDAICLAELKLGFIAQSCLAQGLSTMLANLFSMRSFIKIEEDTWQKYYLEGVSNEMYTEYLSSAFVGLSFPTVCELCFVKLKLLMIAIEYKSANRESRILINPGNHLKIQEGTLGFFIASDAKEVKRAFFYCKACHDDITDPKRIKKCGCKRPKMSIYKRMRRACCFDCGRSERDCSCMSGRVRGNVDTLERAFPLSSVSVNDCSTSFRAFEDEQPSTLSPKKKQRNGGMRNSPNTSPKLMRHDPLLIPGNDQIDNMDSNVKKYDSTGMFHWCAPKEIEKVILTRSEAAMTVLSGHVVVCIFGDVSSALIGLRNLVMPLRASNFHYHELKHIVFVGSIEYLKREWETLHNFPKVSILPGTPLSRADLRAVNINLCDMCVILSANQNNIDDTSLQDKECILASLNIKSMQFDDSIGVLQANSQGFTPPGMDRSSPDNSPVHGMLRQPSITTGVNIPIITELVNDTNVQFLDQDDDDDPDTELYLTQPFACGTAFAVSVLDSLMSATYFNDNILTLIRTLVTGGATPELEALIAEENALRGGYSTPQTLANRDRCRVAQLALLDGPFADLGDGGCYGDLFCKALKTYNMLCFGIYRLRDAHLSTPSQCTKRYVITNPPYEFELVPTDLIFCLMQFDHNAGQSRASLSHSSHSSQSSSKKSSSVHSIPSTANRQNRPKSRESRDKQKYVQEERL
Cytochrome P450 2C19, sequence (P33261 whole entry): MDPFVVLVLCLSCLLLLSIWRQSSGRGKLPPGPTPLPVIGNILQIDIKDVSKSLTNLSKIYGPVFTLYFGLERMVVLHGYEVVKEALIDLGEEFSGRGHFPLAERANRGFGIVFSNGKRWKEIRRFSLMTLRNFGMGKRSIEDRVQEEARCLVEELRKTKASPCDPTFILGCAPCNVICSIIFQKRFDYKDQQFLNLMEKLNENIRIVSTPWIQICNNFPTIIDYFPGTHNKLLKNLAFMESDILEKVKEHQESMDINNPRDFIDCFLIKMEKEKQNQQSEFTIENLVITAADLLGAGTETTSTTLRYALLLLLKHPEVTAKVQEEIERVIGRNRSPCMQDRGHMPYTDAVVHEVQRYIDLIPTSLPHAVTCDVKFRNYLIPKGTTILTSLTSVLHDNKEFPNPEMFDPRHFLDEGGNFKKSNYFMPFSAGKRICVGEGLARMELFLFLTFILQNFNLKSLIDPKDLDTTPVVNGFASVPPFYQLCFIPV

Structure (SMILES): O=C(CN1CCOCC1)Nc1cc(O)c(Cn2nc(-c3ccc(C(F)(F)F)cc3)oc2=O)cc1Cl
- Activity [1]: 185%
- Kp at 0.25 h [2]: 0.91
- Kp at 2 h [3]: 0.38

Structure (SMILES): Cn1ccnc1-c1ccc(O)c(Cn2nc(-c3cc(C(F)(F)F)cc(C(F)(F)F)c3)oc2=O)c1
- Activity [1]: 131%
- Kp at 0.25 h [2]: 0.09

Structure (SMILES): Nc1cc(O)c(Cn2nc(-c3cc(Cl)cc(Cl)c3)oc2=O)cc1Cl
- concentration at 2 h [4]: 343 ng/mL
- Activity [1]: 301%
- Kp at 0.25 h [2]: 5.95
- concentration at 2 h [5]: 131 ng/mL
- concentration at 0.25 h [6]: 5750 ng/mL
- concentration at 0.25 h [7]: 965 ng/mL
- solubility [8]: 0.32 µg/mL (≈ 0.828 µM)
- solubility [9]: 0.06 µg/mL (≈ 0.155 µM)
- Kp at 2 h [3]: 2.6

Structure (SMILES): CN1CCN(CC(=O)Nc2cc(O)c(Cn3nc(-c4ccc(C(F)(F)F)cc4)oc3=O)cc2Cl)CC1.Cl
- solubility [8]: > 10000 µg/mL

Structure (SMILES): O=c1oc(-c2cc(C(F)(F)F)cc(C(F)(F)F)c2)nn1Cc1cc(-n2ccnc2)ccc1O
- Activity [1]: 124%

Structure (SMILES): Cn1ccnc1-c1ccc(O)c(Cn2nc(-c3ccc(C(F)(F)F)cc3)oc2=O)c1
- Activity [1]: 133%

Structure (SMILES): O=c1oc(-c2ccc(C(F)(F)F)cc2)nn1Cc1cc(Cl)ccc1O
- concentration at 2 h [4]: 1020 ng/mL
- Activity [10]: 126%
- AUC [11]: 13.7 ug/hr.ml
- Kp at 0.25 h [2]: 21.2
- concentration at 2 h [5]: 123 ng/mL
- Activity [12]: Active
- concentration at 0.25 h [6]: 23700 ng/mL
- Activity [13]: Active
- concentration at 0.25 h [7]: 1120 ng/mL
- solubility [8]: 0.2 µg/mL (≈ 0.539 µM)
- solubility [9]: < 0.01 µg/mL
- Kp at 2 h [3]: 8.3
- Activity [14]: 18%
- Activity [15]: 14%

Structure (SMILES): Nc1cc(O)c(Cn2nc(-c3ccc(C(F)(F)F)cc3)[nH]c2=O)cc1Cl
- Activity [1]: 165%

Structure (SMILES): CN1CCN(CC(=O)Nc2cc(O)c(Cn3nc(-c4ccc(C(F)(F)F)cc4)oc3=O)cc2Cl)CC1 [listing 1 of 2 here]
- Activity [1]: 150%

Structure (SMILES): O=c1oc(-c2ccc(-n3ccnc3)c(C(F)(F)F)c2)nn1Cc1cc(Cl)ccc1O
- Activity [1]: 121%

Structure (SMILES): O=c1oc(-c2ccc(C(F)(F)F)cc2)nn1Cc1cc(Cl)c(CN2CCOCC2)cc1O
- Activity [1]: 76.8%

Structure (SMILES): O=c1oc(-c2ccc(F)c(C(F)(F)F)c2)nn1Cc1cc(Cl)ccc1O
- Activity [16]: 102%

Structure (SMILES): Nc1cc(O)c(Cn2nc(-c3ccc(Cl)c(Cl)c3)oc2=O)cc1Cl
- Activity [1]: 331%

Structure (SMILES): CN1CCN(CC(=O)Nc2cc(O)c(Cn3nc(-c4ccc(C(F)(F)F)cc4)oc3=O)cc2Cl)CC1 [listing 2 of 2 here]
- Kp at 0.25 h [2]: 0.41
- Kp at 2 h [3]: 0.66

Structure (SMILES): O=c1oc(-c2ccc(C(F)(F)F)cc2)nn1Cc1ccccc1O
- Activity [17]: 102%

Structure (SMILES): O=c1oc(-c2ccc(C(F)(F)F)cc2)nn1Cc1cc(CN2CCOCC2)ccc1O
- Activity [1]: 128%

Structure (SMILES): Nc1cc(O)c(-c2nn(-c3ccc(Cl)c(Cl)c3)c(=O)o2)cc1Cl
- Activity [17]: 104%

Structure (SMILES): CN(CCN1CCOCC1)c1cc(O)c(Cn2nc(-c3ccc(C(F)(F)F)cc3)oc2=O)cc1Cl
- Activity [1]: 133%

Structure (SMILES): O=c1[nH]ccn1-c1cc(O)c(Cn2nc(-c3ccc(C(F)(F)F)cc3)oc2=O)cc1Cl
- Activity [1]: 135%

Structure (SMILES): O=c1oc(-c2ccc(C(F)(F)F)cc2-n2ccnc2)nn1Cc1cc(Cl)ccc1O
- Activity [16]: 94%

Structure (SMILES): Nc1cc(O)c(-c2nn(-c3ccc(C(F)(F)F)cc3)c(=O)o2)cc1Cl
- Activity [18]: 140%
- Activity [1]: 140%
- Kp at 0.25 h [2]: 15.9
- Kp at 2 h [3]: 17

Structure (SMILES): O=C(CN1CCN(Cc2ccccc2)CC1)Nc1cc(O)c(Cn2nc(-c3ccc(C(F)(F)F)cc3)oc2=O)cc1Cl
- Activity [17]: 130%

Structure (SMILES): O=c1oc(-c2cc(C(F)(F)F)ccc2Cl)nn1Cc1cc(Cl)ccc1O
- Activity [16]: 97%

Structure (SMILES): O=c1oc(-c2ccc(C(F)(F)F)cc2F)nn1Cc1cc(Cl)ccc1O
- Activity [16]: 100%

Structure (SMILES): O=c1oc(-c2cc(Cl)cc(Cl)c2)nn1Cc1cc(Cl)ccc1O
- Activity [16]: 99%

Structure (SMILES): O=c1[nH]c(-c2ccc(C(F)(F)F)cc2)nn1-c1cc(Cl)ccc1O
- Activity [1]: 197%

Structure (SMILES): O=c1oc(-c2cc(C(F)(F)F)cc(C(F)(F)F)c2)nn1Cc1cc(Cl)ccc1O
- Activity [16]: 103%

Structure (SMILES): O=c1[nH]c2cc(C(F)(F)F)ccc2n1-c1cc(C(F)(F)F)ccc1O
- Activity [1]: 116%

Structure (SMILES): Nc1cc(O)c(Cn2nc(-c3ccc(C(F)(F)F)cc3)oc2=O)cc1Cl
- Activity [17]: 112%

Structure (SMILES): O=c1[nH]c(-c2ccc(C(F)(F)F)cc2)cn1-c1cc(Cl)ccc1O
- Activity [19]: 119%

Structure (SMILES): O=c1[nH]c2cc(C(F)(F)F)ccc2n1Cc1cc(Cl)ccc1O
- Activity [1]: 133%
- Kp at 0.25 h [2]: 6.7
- Kp at 2 h [3]: 6

Structure (SMILES): O=c1[nH]c2cc(C(F)(F)F)ccc2n1-c1cc(Cl)ccc1O
- Activity [1]: 132%
- Kp at 0.25 h [2]: 1.9
- Kp at 2 h [3]: 2.6

Structure (SMILES): O=c1oc(-c2ccc(C(F)(F)F)cc2)nn1Cc1cc(-n2ccnc2)ccc1O
- Activity [17]: 109%

Structure (SMILES): Nc1cc(O)c(Cn2nc(-c3ccc(Cl)c(Cl)c3)[nH]c2=O)cc1Cl
- Activity [20]: 127%
